Measurements reported in ChEMBL document CHEMBL4033712, “Synthesis and biological evaluation of new C-12(α/β)-(N-) sulfamoyl-phenylamino-14-deoxy-andrographolide derivatives as potent anti-cancer agents” (Bioorg Med Chem Lett, 2017).

Columns and labels:
Type in all cases: functional
CCRF-CEM = assay: Anticancer activity against human CCRF-CEM cells assessed as cell growth at 10 uM after 48 hrs by sulforhodamine B assay relative to control; settings: read-out: Activity
Outline: (§1)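 Single-dose NCI-60 panel screen: compound added at 10 µM and the culture incubated 48 h. The end point was read by protein staining with sulforhodamine B. The value is percent growth of treated cells relative to untreated control cells, reported as a mean graph across the panel.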

SR = assay: Anticancer activity against human SR cells assessed as cell growth at 10 uM after 48 hrs by sulforhodamine B assay relative to control; settings: read-out: Activity
Outline: (§2)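 NCI-60 single-dose screen: compound added at 10 µM, cultures incubated 48 h. End point by sulforhodamine B protein-binding dye. Value reported as percent growth of treated cells relative to untreated control cells.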

NCI-H226 = assay: Anticancer activity against human NCI-H226 cells assessed as cell growth at 10 uM after 48 hrs by sulforhodamine B assay relative to control; settings: NCI-H226, 48 h, read-out: Activity; outline: as §1
NCI-H460 = assay: Anticancer activity against human NCI-H460 cells assessed as cell growth at 10 uM after 48 hrs by sulforhodamine B assay relative to control; settings: NCI-H460, 48 h, read-out: Activity; outline: as §1
NCI-H522 = assay: Anticancer activity against human NCI-H522 cells assessed as cell growth at 10 uM after 48 hrs by sulforhodamine B assay relative to control; settings: NCI-H522, 48 h, read-out: Activity; outline: as §1
COLO 205 = assay: Anticancer activity against human COLO205 cells assessed as cell growth at 10 uM after 48 hrs by sulforhodamine B assay relative to control; settings: COLO 205, 48 h, read-out: Activity; outline: as §1
HCC 2998 = assay: Anticancer activity against human HCC2998 cells assessed as cell growth at 10 uM after 48 hrs by sulforhodamine B assay relative to control; settings: HCC 2998, 48 h, read-out: Activity; outline: as §1
HCT-15 = assay: Anticancer activity against human HCT15 cells assessed as cell growth at 10 uM after 48 hrs by sulforhodamine B assay relative to control; settings: HCT-15, 48 h, read-out: Activity; outline: as §1
HT-29 = assay: Anticancer activity against human HT-29 cells assessed as cell growth at 10 uM after 48 hrs by sulforhodamine B assay relative to control; settings: HT-29, 48 h, read-out: Activity; outline: as §1
SW-620 = assay: Anticancer activity against human SW620 cells assessed as cell growth at 10 uM after 48 hrs by sulforhodamine B assay relative to control; settings: SW-620, 48 h, read-out: Activity; outline: as §2
SF-268 = assay: Anticancer activity against human SF268 cells assessed as cell growth at 10 uM after 48 hrs by sulforhodamine B assay relative to control; settings: SF-268, 48 h, read-out: Activity; outline: as §1
U-251 = assay: Anticancer activity against human U251 cells assessed as cell growth at 10 uM after 48 hrs by sulforhodamine B assay relative to control; settings: U-251, 48 h, read-out: Activity; outline: as §2
MDA-MB-435 = assay: Anticancer activity against human MDA-MB-435 cells assessed as cell growth at 10 uM after 48 hrs by sulforhodamine B assay relative to control; settings: MDA-MB-435, 48 h, read-out: Activity; outline: as §1
SK-MEL-2 = assay: Anticancer activity against human SK-MEL-2 cells assessed as cell growth at 10 uM after 48 hrs by sulforhodamine B assay relative to control; settings: SK-MEL-2, 48 h, read-out: Activity; outline: as §1
SK-MEL-28 = assay: Anticancer activity against human SK-MEL-28 cells assessed as cell growth at 10 uM after 48 hrs by sulforhodamine B assay relative to control; settings: SK-MEL-28, 48 h, read-out: Activity; outline: as §1
SK-MEL-5 = assay: Anticancer activity against human SK-MEL-5 cells assessed as cell growth at 10 uM after 48 hrs by sulforhodamine B assay relative to control; settings: SK-MEL-5, 48 h, read-out: Activity; outline: as §1
UACC-257 = assay: Anticancer activity against human UACC257 cells assessed as cell growth at 10 uM after 48 hrs by sulforhodamine B assay relative to control; settings: UACC-257, 48 h, read-out: Activity; outline: as §2
OVCAR-3 = assay: Anticancer activity against human OVCAR3 cells assessed as cell growth at 10 uM after 48 hrs by sulforhodamine B assay relative to control; settings: OVCAR-3, 48 h, read-out: Activity; outline: as §1
OVCAR-8 = assay: Anticancer activity against human OVCAR8 cells assessed as cell growth at 10 uM after 48 hrs by sulforhodamine B assay relative to control; settings: OVCAR-8, 48 h, read-out: Activity; outline: as §1
SK-OV-3 = assay: Anticancer activity against human SKOV3 cells assessed as cell growth at 10 uM after 48 hrs by sulforhodamine B assay relative to control; settings: SK-OV-3, 48 h, read-out: Activity; outline: as §1
ACHN = assay: Anticancer activity against human ACHN cells assessed as cell growth at 10 uM after 48 hrs by sulforhodamine B assay relative to control; settings: read-out: Activity; outline: as §1
CAKI-1 = assay: Anticancer activity against human Caki1 cells assessed as cell growth at 10 uM after 48 hrs by sulforhodamine B assay relative to control; settings: CAKI-1, 48 h, read-out: Activity; outline: as §1
SN12C = assay: Anticancer activity against human SN12C cells assessed as cell growth at 10 uM after 48 hrs by sulforhodamine B assay relative to control; settings: read-out: Activity; outline: as §1
UO-31 = assay: Anticancer activity against human UO31 cells assessed as cell growth at 10 uM after 48 hrs by sulforhodamine B assay relative to control; settings: UO-31, 48 h, read-out: Activity; outline: as §2
PC-3 = assay: Anticancer activity against human PC3 cells assessed as cell growth at 10 uM after 48 hrs by sulforhodamine B assay relative to control; settings: PC-3, 48 h, read-out: Activity; outline: as §1
DU-145 = assay: Anticancer activity against human DU145 cells assessed as cell growth at 10 uM after 48 hrs by sulforhodamine B assay relative to control; settings: DU-145, 48 h, read-out: Activity; outline: as §1
MCF7 = assay: Anticancer activity against human MCF7 cells assessed as cell growth at 10 uM after 48 hrs by sulforhodamine B assay relative to control; settings: MCF7, 48 h, read-out: Activity; outline: as §1
MDA-MB-231 = assay: Anticancer activity against human MDA-MB-231 cells assessed as cell growth at 10 uM after 48 hrs by sulforhodamine B assay relative to control; settings: MDA-MB-231, 48 h, read-out: Activity; outline: as §1
BT-549 = assay: Anticancer activity against human BT549 cells assessed as cell growth at 10 uM after 48 hrs by sulforhodamine B assay relative to control; settings: BT-549, 48 h, read-out: Activity; outline: as §1
T47D = assay: Anticancer activity against human T47D cells assessed as cell growth at 10 uM after 48 hrs by sulforhodamine B assay relative to control; settings: read-out: Activity; outline: as §2
MDA-MB-468 = assay: Anticancer activity against human MDA-MB-468 cells assessed as cell growth at 10 uM after 48 hrs by sulforhodamine B assay relative to control; settings: MDA-MB-468, 48 h, read-out: Activity; outline: as §1

Compound	growth at 10 µM (CCRF-CEM) [%]	growth at 10 µM (SR) [%]	growth at 10 µM (NCI-H226) [%]	growth at 10 µM (NCI-H460) [%]	growth at 10 µM (NCI-H522) [%]	growth at 10 µM (COLO 205) [%]	growth at 10 µM (HCC 2998) [%]	growth at 10 µM (HCT-15) [%]	growth at 10 µM (HT-29) [%]	growth at 10 µM (SW-620) [%]	growth at 10 µM (SF-268) [%]	growth at 10 µM (U-251) [%]	growth at 10 µM (MDA-MB-435) [%]	growth at 10 µM (SK-MEL-2) [%]	growth at 10 µM (SK-MEL-28) [%]	growth at 10 µM (SK-MEL-5) [%]	growth at 10 µM (UACC-257) [%]	growth at 10 µM (OVCAR-3) [%]	growth at 10 µM (OVCAR-8) [%]	growth at 10 µM (SK-OV-3) [%]	further results
C=C1CC[C@@H]2[C@](C)(COC(C)=O)[C@H](OC(C)=O)CC[C@@]2(C)[C@H]1CC(Nc1ccc(S(=O)(=O)Nc2ncccn2)cc1)C1=CCOC1=O (stereo not given in full)	-26.2	-4.43	-16.6	18.1	-67.7	-12.1	32	-51.4	-48.6	-70	18.3	-19	-14.8	41.9	-17.7	24.1	16.6	-80.6	3.81	84.7	growth at 10 µM (ACHN): -56.1%; growth at 10 µM (CAKI-1): 50.2%; growth at 10 µM (SN12C): 7.64%; growth at 10 µM (UO-31): -17.9%; growth at 10 µM (PC-3): 15.1%; growth at 10 µM (DU-145): 14.9%; growth at 10 µM (MCF7): -19.6%; growth at 10 µM (MDA-MB-231): -1.01%; growth at 10 µM (BT-549): -32%; growth at 10 µM (T47D): 42.3%; growth at 10 µM (MDA-MB-468): -54%
C=C1CC[C@@H]2[C@](C)(COC(C)=O)[C@H](OC(C)=O)CC[C@@]2(C)[C@H]1CC(Nc1ccc(S(=O)(=O)Nc2ccc(Cl)nn2)cc1)C1=CCOC1=O (stereo not given in full)	-10.3	-5.26	-10	14.5	-34.5	18	88.5	-18.4	-18.3	-37.7	43.3	-41.2	8.13	58.3	6.66	35.8	44	-56.1	16.9	86.1	growth at 10 µM (ACHN): 16.1%; growth at 10 µM (CAKI-1): 31.8%; growth at 10 µM (SN12C): -27.6%; growth at 10 µM (UO-31): 18.4%; growth at 10 µM (PC-3): 38.4%; growth at 10 µM (DU-145): 40.2%; growth at 10 µM (MCF7): 16.8%; growth at 10 µM (MDA-MB-231): 23.8%; growth at 10 µM (BT-549): -9.45%; growth at 10 µM (T47D): 34.1%; growth at 10 µM (MDA-MB-468): -32.3%
C=C1CC[C@@H]2[C@](C)(COC(C)=O)[C@H](OC(C)=O)CC[C@@]2(C)[C@H]1CC(Nc1ccc(S(=O)(=O)Nc2nccc(C)n2)cc1)C1=CCOC1=O (stereo not given in full)	-19.2	0.79	-12.1	46.9	-50.6	9.64	68.2	-42	-28.2	-49.6	43.2	14.6	0.23	40.1	-7.05	45	48.5	-45	10.5	101	growth at 10 µM (ACHN): -37.2%; growth at 10 µM (CAKI-1): 61.4%; growth at 10 µM (SN12C): 25.1%; growth at 10 µM (UO-31): 33.4%; growth at 10 µM (PC-3): 41.5%; growth at 10 µM (DU-145): 38.5%; growth at 10 µM (MCF7): 0.14%; growth at 10 µM (MDA-MB-231): 13.3%; growth at 10 µM (BT-549): -2.66%; growth at 10 µM (T47D): 69.1%; growth at 10 µM (MDA-MB-468): -45.8%
C=C1CC[C@@H]2[C@](C)(COC(C)=O)[C@H](OC(C)=O)CC[C@@]2(C)[C@H]1CC(Nc1ccc(S(=O)(=O)Nc2nccs2)cc1)C1=CCOC1=O (stereo not given in full)	-27.7	-5.84	-14	29.5	-61.9	-24.6	54.2	-39.2	-42.7	-72.7	21.3	4.21	-8.31	28.4	-16.3	31.4	22.4	-70.2	4.39	79.9	growth at 10 µM (ACHN): -46.6%; growth at 10 µM (CAKI-1): 55.9%; growth at 10 µM (SN12C): 15.6%; growth at 10 µM (UO-31): 13.5%; growth at 10 µM (PC-3): 21.8%; growth at 10 µM (DU-145): 22.3%; growth at 10 µM (MCF7): -21.3%; growth at 10 µM (MDA-MB-231): 5.69%; growth at 10 µM (BT-549): -23.5%; growth at 10 µM (T47D): 34.6%; growth at 10 µM (MDA-MB-468): -59.9%
C=C1CC[C@@H]2[C@](C)(COC(C)=O)[C@H](OC(C)=O)CC[C@@]2(C)[C@H]1CC(Nc1ccc(S(=O)(=O)Nc2cc(C)on2)cc1)C1=CCOC1=O (stereo not given in full)	-19.1	1.4	79.5	79.5	-20.2	29	68.3	0.18	-11	14.7	67.3	30	35	63	38.1	44.1	69	7.95	16.1	109	growth at 10 µM (ACHN): 19.5%; growth at 10 µM (CAKI-1): 44%; growth at 10 µM (SN12C): 31.8%; growth at 10 µM (UO-31): 56.9%; growth at 10 µM (PC-3): 70.8%; growth at 10 µM (DU-145): 71.1%; growth at 10 µM (MCF7): 12.2%; growth at 10 µM (MDA-MB-231): 61.1%; growth at 10 µM (BT-549): 27.2%; growth at 10 µM (T47D): 63.6%; growth at 10 µM (MDA-MB-468): 3.23%
